Compound activity as filed in PubChem BioAssay.
The list is not random: actives were taken first. Their share in the collection is about 1.8%.
iPSC survival up – enhancers of human iPSC single-cell survival | AID 602274 | hiPSC single-cell survival, ATPlite luminescence; 100% = ROCK inhibitor wells, 0% = DMSO | actives 0.044% (n = 360,000) | survival enhancement, % at 20 µM; in the data active = survival enhancement above about 18%;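 note: cells exposed to compounds for 16 hours before the ATP read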
FLuc inh counter – counter-screen for luciferase assay inhibitors: firefly luciferase inhibition; inhibition, % at 10 µM; AID 1006; ATPLite firefly luciferase biochemical luminescence, 10 min; actives 1.5% (n = 200,000);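 active = inhibition above about 50% when tested at 10 µM, limit read from the data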
Target sequence (P08659 whole entry, looked up): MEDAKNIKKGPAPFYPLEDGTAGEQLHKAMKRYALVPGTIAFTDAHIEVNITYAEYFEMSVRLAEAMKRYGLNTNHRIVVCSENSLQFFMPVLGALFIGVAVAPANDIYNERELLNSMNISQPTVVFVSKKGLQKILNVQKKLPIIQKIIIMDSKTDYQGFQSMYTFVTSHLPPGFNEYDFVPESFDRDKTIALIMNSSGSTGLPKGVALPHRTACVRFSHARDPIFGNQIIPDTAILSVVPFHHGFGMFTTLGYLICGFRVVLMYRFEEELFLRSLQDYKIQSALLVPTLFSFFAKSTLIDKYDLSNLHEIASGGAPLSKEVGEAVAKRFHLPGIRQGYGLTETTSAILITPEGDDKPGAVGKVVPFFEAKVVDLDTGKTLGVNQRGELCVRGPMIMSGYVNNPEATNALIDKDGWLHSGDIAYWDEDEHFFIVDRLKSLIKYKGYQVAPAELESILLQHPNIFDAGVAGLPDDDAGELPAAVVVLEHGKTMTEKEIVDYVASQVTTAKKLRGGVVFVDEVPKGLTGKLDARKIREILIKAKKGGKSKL
beta cell repl – MIN6 beta-cell proliferation induction; MIN6 cells proliferation, ATPlite luminescence, 48 h; cells starved in 0.2% serum; 100% = growth in 10% serum; proliferation, % at 10 µM; actives 0.29% (n = 330,000); AID 2380;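 active = compounds whose signal lies at least 3.5 SD above the mean of all wells on their plate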;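 note: 0% = DMSO-treated cells in low-serum medium and 100% = 10% serum control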
PPC-1+TRAIL kill – PPC-1 cancer cell killing with TRAIL present; PPC-1 cells + TRAIL, ATPLite viability luminescence; cell killing (% activity), % at 4 µM or 5 µM; actives 0.41% (n = 220,000);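 active = cell killing above 50% in the first pass at 4 µM, then a duplicate retest at 5 µM averaging 50% or more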;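 note: plate controls were cells with TRAIL plus DMSO for no effect and medium-only wells lacking cells for full effect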
C8 TRAIL sens – caspase-8 TRAIL sensitization | actives 1% (n = 360,000) | AID 624354 | inhibition (viability loss, TRAIL sensitization), % at 10 µM | NB7+C8 cells + TRAIL, ATPlite viability luminescence;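 active = compounds causing at least 50% loss of cell viability in the single-dose screen, relative to plate controls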
FLuc act counter – firefly luciferase counter-screen for stimulation assays; P08659; ATPlite luciferase biochemical, luminescence, 10 min; 0 = ATP-free wells, 1 = DMSO control; activation factor at 10 µM; 200,000 tested, under 10 active;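 active = luciferase activation factor, scaled between plate controls, of at least 2 with compound at 10 µM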
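Assay system: Luciferase/luciferin reagent mix; Medium: PBS as buffer for the ATP substrate; Dosing: test compounds dosed from 2 mM stocks in 100% DMSO; Times: 10 min, room temperature; Signal: luminescence from luciferase reaction; Read-out: luciferase activation; Controls: No-ATP low control, compound-free enzyme-plus-ATP high control.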
PPC1 cytotox – kills PPC-1 cells. shares compounds with PPC-1+TRAIL kill. PPC-1 viability, ATPlite luminescence, overnight. cytotoxicity, % at 5 µM. actives 50% (n = 1,200);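 active = reconfirmed compounds whose average cytotoxicity reaches 50% or more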;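 note: 0% = DMSO-treated cells and 100% = wells holding medium but no cells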
Numbers without * were called inactive; nt = no result given.

SMILES	iPSC survival up	FLuc inh counter	beta cell repl	PPC-1+TRAIL kill	C8 TRAIL sens	FLuc act counter	PPC1 cytotox
CSCCC(NC(=O)COc1ccccc1)C(=O)N1CCN(c2ccccc2Cl)CC1 (centres undefined)	2	nt	1	nt	7	nt	nt
Cc1cc(NC(=O)c2ccccc2)nc2c1c(=O)oc1ccccc12	0	0	-2	3	-2	1	nt
O=C(Nc1ccc2c(c1)OCCO2)c1ccccn1	-5	93*	-6	43	75*	0.1	53*
O=C(NCc1ccc2c(c1)OCO2)c1cc(-c2ccccc2)on1	-1	-2	-3	21	-1	1	13
Cc1ccc(OCC(O)CNC2CCCC2)c(C)c1 (centres undefined)	0	nt	-2	nt	8	nt	nt
C[C@H]1CN(CCc2ccccc2)C(=O)[C@@H]1CC(=O)Nc1ccccc1	-1	nt	nt	nt	5	nt	nt
Cc1nc2sc(-c3ccccc3)cc2c(=O)[nH]1	-4	90*	-4	65*	77*	0.1	61*
CC(Cc1cccs1)NC(=O)CCCn1nnnc1CN1CCOCC1 (centres undefined)	2	nt	-2	nt	22	nt	nt
CNc1nc(NN)nc(Nc2ccccc2)n1	-1	nt	-2	nt	10	nt	nt
C/C(=N\NC(=O)c1n[nH]c2c1CCC2)c1cccs1	-1	nt	-3	68*	80*	nt	67*
CCN(CCO)c1ccc(N=Nc2cc(C)[nH]n2)cc1	-1	nt	-4	77*	86*	nt	78*
COC(=O)CN1C(=O)COc2ccc(S(=O)(=O)NCc3ccccc3)cc21	0	nt	-1	nt	-9	nt	nt
O=C(CSc1nnc2c(n1)[nH]c1ccccc12)NCc1ccccc1F	0	nt	-2	nt	-7	nt	nt
O=C(Nc1nc2ccccc2[nH]1)c1ccc(F)cc1	-5	91*	-6	73*	83*	0.1	72*
N/C(=N\OC(=O)c1ccc(Cl)cc1[N+](=O)[O-])c1ccccn1	0	nt	-3	nt	31	nt	nt
COc1cc(/C=N/N=C2/C(=O)Nc3ccccc32)cc(OC)c1O	-2	20	-3	12	25	0.8	nt
CCCc1sc(N/N=C/c2ccccn2)nc1-c1ccc(F)cc1	-1	-4	-4	-4	5	1	nt
Cc1ccc(C2CN(CCC(N)=O)C(=O)CO2)cc1 (centres undefined)	-1	nt	-2	nt	-3	nt	nt
COc1ccc(OCCC(=O)Nc2nccs2)cc1	-1	8	0	-2	3	0.9	nt
O=C(COC(=O)CCc1nc2ccccc2s1)NCc1ccco1	-1	-2	-2	14	-11	1	nt
O=[N+]([O-])c1ccc(N/N=C/C=C/c2ccco2)cc1	0	nt	-6	nt	18	nt	nt
CCOC(=O)CSc1nc(-c2ccncc2)ccc1C#N	-1	1	-4	48	51*	1	46
COc1cc(/C=C2\CCc3c2nc2ccccc2c3C(=O)O)cc(OC)c1OC	-1	nt	-5	52*	57*	nt	54*
C/C(=N\Nc1cccc2cccnc12)c1ccccn1	-1	87*	-6	48	75*	0.1	44
CCOC(=O)c1c(N)sc(C(=O)Nc2ccc3c(c2)OCO3)c1C	-8	90*	-4	71*	78*	0.1	77*
CN(CC(=O)Nc1cccc(Cl)c1)S(=O)(=O)/C=C/c1ccccc1	3	nt	nt	nt	-6	nt	nt
Cc1ccc(-c2cc(C(=O)N/N=C\c3cnn(C)c3C)c3ccccc3n2)cc1C	-4	50	-2	53*	46	0.5	45
Cc1ccccc1N(C(=O)c1snc(C(N)=O)c1N)C(C(=O)NCC1CCCO1)c1ccc(N(C)C)cc1 (centres undefined)	0	nt	0	nt	-3	nt	nt
O=C(NCCO)c1ccc2c3n(nc2c1)-c1ccccc1CO3	-2	nt	-8	71*	70*	nt	70*
Nc1ccc2ncccc2c1N	-2	10	nt	20	2	0.9	nt
